This note sets out measurements from ChEMBL document CHEMBL4513216, “Probing the Open Global Health Chemical Diversity Library for Multistage-Active Starting Points for Next-Generation Antimalarials” (ACS Infect Dis, 2020).

A short description of the data set: Toxicity liver stage against HepG2, at 10uM. The format is cell-based. Also on record: test concentration 10 uM, cell line HepG2-A16-CD81EGFP. To be noted: human, HepG2-A16-CD81EGFP cells; read-out: INHIBITION
Summed up:
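Uninfected HepG2-A16-CD81EGFP cells, 3 × 10^3 per well, 1536-well, plated on prespotted compound at 10 μM final, parasite-free screening media added to match infected plates; puromycin 10 μM positive, DMSO 0.5% negative; run in parallel with 48 h PbLuc assay at 37 °C, 5% CO2; viability by CellTiter-Glo luminescence, normalized to controls.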
With `CN(C)CC1[C@H]2CN(C(=O)c3cc(=O)[nH]c4ccc(F)cc34)C[C@@H]12` (some centres undefined), the cytotoxicity at 10 µM was -6.68%.
`Cc1noc(CCCNC(=O)C2CSCN2C(=O)C(C)(C)C)n1` (centres undefined): the cytotoxicity at 10 µM was -54.4%.
The figure for `Cc1nn(C)c(C)c1CCC(=O)N1CCCOC(Cn2cccn2)C1` (centres undefined) is -2.86%; for `O=C1NCCO[C@H]2CN(C(=O)Cc3cccs3)CC[C@@H]12` it is -98.8%; for `COc1c(CNCc2ccc(Cn3ccnc3)cc2)c(C)nn1C` it is -25.1%.
Take `O=C(NCc1nnc2n1CCCC2)c1cn(-c2ccccc2)nn1`: the cytotoxicity at 10 µM was -2.12%.
Under `COCC(=O)N[C@H]1C[C@H]2C(=O)NC[C@@H](CCC(=O)NC3CC3)N2C1` stands 10.7%; under `c1cnnc(N2CCCC2CNCc2cccs2)c1` (centres undefined), -9.61%.
On to `Cn1c(C(=O)N2CCOCC2)nc2c1CCN(c1ncccn1)C2`, for which the cytotoxicity at 10 µM came out at 1.7%.
As to `Cc1cccc(C(=O)N2C[C@@H]3OCCN(C(C)C)[C@@H]3C2)n1`, the cytotoxicity at 10 µM is -9.2%.
Consider `CCn1cc(-n2cc3nc(N4CCN(C)CC4)[nH]cc-3c2=O)cn1`, for which the cytotoxicity at 10 µM turned out to be 1.54%.
Under `CN1C(=O)CCN(C(=O)C2CCCCC2)c2ccccc21` stands 20.8%; under `CCOCC(=O)NCCCn1ccnc1-c1ccccc1`, -1.11%.
For the molecule `Cc1ccc2oc(CN3CCn4nc(CCC(=O)O)cc4C3)c(C)c2c1`, the cytotoxicity at 10 µM is -5.56%.
As to `CCN(Cc1cc(Cl)ccc1OC)Cc1ncnn1CC`, the cytotoxicity at 10 µM was determined as 3.9%.
With `O=C(O)CCCN1C[C@@H](c2ccccc2F)[C@@]2(CCCCC(=O)N2)C1`, the cytotoxicity at 10 µM was 4.6%.
As for `Cc1noc(C)c1-c1cccc(C2CN(S(=O)(=O)N(C)C)CCO2)n1` (centres undefined), the cytotoxicity at 10 µM was 11.4%.
For `Cc1cc(CN2CC[C@H]3C[C@H](c4nc(C5CC5)cs4)O[C@@H]3C2)no1`, the cytotoxicity at 10 µM was -97.6%.
The figure for `CN(Cc1ccco1)C(=O)[C@H]1CSCN1C(=O)OC(C)(C)C` is -8.97%.
In the case of `CS(=O)(=O)NC1CCN(C(=O)c2ccc(Br)cc2)C1` (centres undefined), the cytotoxicity at 10 µM is 4.94%.
Take `CN(CCN1CCCCC1=O)Cc1cc2cc3c(cc2[nH]c1=O)OCO3`: the cytotoxicity at 10 µM was -6.21%.
With `Cc1nc(COc2ccc(CNCC3CN(C)CCO3)cc2)cs1` (centres undefined), the cytotoxicity at 10 µM was -13.1%.
Consider `O=C(c1ccc(Cl)cc1)N1CCn2c(nn(-c3ccncc3)c2=O)C1`, for which the cytotoxicity at 10 µM was 27.5%.
With `COCCNC(=O)Cn1cc(OCc2ccccc2F)c(=O)cc1CO`, the cytotoxicity at 10 µM was -173%.
`Cc1csc2c(=O)n(CCSc3cnn[nH]3)cnc12`: the cytotoxicity at 10 µM was -3.61%.
The figure for `CCOCC(=O)Nc1ccc(-n2ccc(C(N)=O)n2)cc1` is -5.27%; for `Cc1cc(C(=O)Nc2cccn(Cc3ccc(F)cc3)c2=O)on1` it is 5.38%; for `Cc1nccn1CCCNC(=O)C1CCCCN1Cc1ccncc1` (centres undefined) it is -8.18%.
Under `Cc1cccc(OCC2CCCN(C(=O)Cn3ccccc3=O)C2)c1` (centres undefined) stands -0.503%; under `Cc1cnn(CCNCc2ccc(OCc3ccccn3)cc2)c1`, 0.686%; under `N#Cc1cnc(NC2CCN(C(=O)C3CCCCC3)CC2)c(Cl)c1`, -3.75%.
As to `O=C(c1ccccn1)N1CCC(Cc2cnc3[nH]ccc3c2)CC1`, the cytotoxicity at 10 µM is -7.75%.
On to `Cc1ccc([C@@H]2CN(S(=O)(=O)Cc3ccccc3)C[C@H]2N(C)C)cc1`, for which the cytotoxicity at 10 µM is -2.85%.
Take `CCOC(=O)N1CCN(c2nc(C)ncc2CC)CC1`: the cytotoxicity at 10 µM is -61.2%.
The figure for `CC(C)N1CCC(c2cnc(-c3cncnc3)cn2)CC1` is 2.55%; for `CC(c1cccc(O)c1)N(C)S(N)(=O)=O` (centres undefined) it is -1.89%.
For the molecule `NS(=O)(=O)c1ccc(NCc2ccco2)c2ncccc12`, the cytotoxicity at 10 µM was -153%.
`c1cc(CN2C[C@@H]3OCCN(CC4CCCO4)[C@@H]3C2)ccn1` (some centres undefined): the cytotoxicity at 10 µM was -80.2%.
Under `CC(C)(CNC(=O)NCCc1ccn(-c2ccccc2)n1)C(N)=O` stands -16.8%.
